Assay results taken from ChEMBL document CHEMBL1926651, “Design, synthesis, antiviral and cytostatic evaluation of novel isoxazolidine nucleotide analogues with a 1,2,3-triazole linker” (Eur J Med Chem, 2012).
Active and inactive are the calls of the source. No cut-off for these calls is given here.

Legend:
Human betaherpesvirus 5 [1] = assay: Antiviral activity against Human cytomegalovirus Davis infected in human HEL cells assessed as inhibition of viral plaque formation at 250 uM; assay type: functional, organism-based
Human alphaherpesvirus 1 [2] = assay: Antiviral activity against Herpes simplex virus 1 KOS infected in human HEL cells assessed as inhibition of viral plaque formation at 250 uM; assay type: functional, organism-based
Outline: (§1)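 Confluent host cell monolayers were inoculated with 100 CCID50 of virus in the presence of test compound at serial dilutions (250, 50, 10, … μM). Viral cytopathicity was scored once it reached completion in untreated virus-infected controls.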

Coxsackievirus B4 [3] = assay: Antiviral activity against Coxsackievirus B4 infected in human HeLa cells assessed as inhibition of viral plaque formation at 250 uM; assay type: functional, organism-based; outline: as §1
[4] = tested on: Vesicular stomatitis virus; assay: Antiviral activity against Vesicular stomatitis virus infected in human Hela cells assessed as inhibition of viral plaque formation at 250 uM; assay type: functional, organism-based
Vaccinia virus = assay: Antiviral activity against Vaccinia virus infected in human HEL cells assessed as inhibition of viral plaque formation at 250 uM; assay type: functional, organism-based; conditions: Orthopoxvirus vaccinia; outline: as §1
Feline coronavirus = assay: Antiviral activity against Feline coronavirus infected in CrFK cells assessed as inhibition of viral plaque formation at 250 uM; assay type: functional, organism-based; outline: as §1
[5] = tested on: Human immunodeficiency virus 2; assay: Antiviral activity against Human immunodeficiency virus 2 infected in human CEM cells assessed as inhibition of virus-induced giant cell formation after 4 days by microscopic analysis; assay type: functional, organism-based; conditions: CCRF-CEM
Outline: (§2)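 CEM cells at about 3 × 10⁵ cells/cm³ were infected with 100 CCID50/mL of HIV-1(IIIB) or HIV-2(ROD), then seeded into wells holding test compound dilutions. After 4 days at 37 °C, virus-induced giant cell formation was scored microscopically.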

Coxsackievirus B4 [6] = assay: Antiviral activity against Coxsackievirus B4 infected in african green monkey Vero cells assessed as inhibition of viral plaque formation at 250 uM; assay type: functional, organism-based; outline: as §1
[7] = tested on: Mammalian orthoreovirus 1; assay: Antiviral activity against Reovirus-1 infected in african green monkey Vero cells assessed as inhibition of viral plaque formation at 250 uM; assay type: functional, organism-based; outline: as §1
Felid alphaherpesvirus 1 = assay: Antiviral activity against Felid herpesvirus 1 infected in CrFK cells assessed as inhibition of viral plaque formation at 250 uM; assay type: functional, organism-based; outline: as §1
Human betaherpesvirus 5 [8] = assay: Antiviral activity against Human cytomegalovirus AD169 infected in human HEL cells assessed as inhibition of viral plaque formation at 250 uM; assay type: functional, organism-based
[9] = tested on: Respiratory syncytial virus; assay: Antiviral activity against Respiratory syncytial virus infected in human HeLa cells assessed as inhibition of viral plaque formation at 250 uM; assay type: functional, organism-based; outline: as §1
CCRF-CEM = assay: Cytotoxicity against human CEM cells 3 days by coulter counting; assay type: functional; conditions: 72 h
Outline: (§3)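 Cells were suspended at 300,000–500,000 cells/mL and added 1:1 to compound dilutions. Incubation was at 37 °C, 2 days for L1210 and 3 days for CEM, HeLa and HEL. Cells were counted with a Coulter counter. CC50 is the concentration inhibiting cell proliferation by 50%.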

Human respirovirus 3 = assay: Antiviral activity against Parainfluenza-3 virus infected in african green monkey Vero cells assessed as inhibition of viral plaque formation at 250 uM; assay type: functional, organism-based; outline: as §1
Human alphaherpesvirus 3 [10] = assay: Antiviral activity against thymidine kinase-positive Varicella Zoster virus Oka infected in human HEL cells assessed as inhibition of viral plaque formation at 250 uM; assay type: functional, cell-based; conditions: strain Oka vaccine
Sindbis virus = assay: Antiviral activity against Sindbis virus infected in african green monkey Vero cells assessed as inhibition of viral plaque formation at 250 uM; assay type: functional, organism-based; outline: as §1
Human alphaherpesvirus 3 [11] = assay: Antiviral activity against thymidine kinase-deficient Varicella Zoster virus 07/1 infected in human HEL cells assessed as inhibition of viral plaque formation at 250 uM; assay type: functional, organism-based
[12] = tested on: Human immunodeficiency virus 1; assay: Antiviral activity against Human immunodeficiency virus 1 infected in human CEM cells assessed as inhibition of virus-induced giant cell formation after 4 days by microscopic analysis; assay type: functional, organism-based; conditions: CCRF-CEM; outline: as §2
Punta Toro virus = assay: Antiviral activity against Punta Toro virus infected in african green monkey Vero cells assessed as inhibition of viral plaque formation at 250 uM; assay type: functional, organism-based
HEL = assay: Cytotoxicity against human HEL cells 3 days by coulter counting; assay type: functional; conditions: 72 h; outline: as §3
[13] = tested on: Vesicular stomatitis virus; assay: Antiviral activity against Vesicular stomatitis virus infected in human HEL cells assessed as inhibition of viral plaque formation at 250 uM; assay type: functional, organism-based; outline: as §1
L1210 = assay: Cytotoxicity against mouse L1210 cells 2 days by coulter counting; assay type: functional; conditions: L1210, 48 h; outline: as §3
Human alphaherpesvirus 2 = assay: Antiviral activity against Herpes simplex virus 2 G infected in human HEL cells assessed as inhibition of viral plaque formation at 250 uM; assay type: functional, organism-based; conditions: strain G
Human alphaherpesvirus 1 [14] = assay: Antiviral activity against thymidine kinase-deficient acv-resistant Herpes simplex virus 1 KOS infected in human HEL cells assessed as inhibition of viral plaque formation at 250 uM; assay type: functional, organism-based
HeLa = assay: Cytotoxicity against human HeLa cells 3 days by coulter counting; assay type: functional; conditions: 72 h; outline: as §3

CCOP(=O)(OCC)[C@@H]1C[C@@H](n2cc(Cn3cnc4c(N)ncnc43)nn2)ON1C (racemic)
Activity (Human betaherpesvirus 5 [1]): inactive
Activity (Human alphaherpesvirus 1 [2]): inactive
Activity (Coxsackievirus B4 [3]): inactive
Activity [4]: inactive
Activity (Vaccinia virus): inactive
Activity (Feline coronavirus): inactive
Activity [5]: inactive
Activity (Coxsackievirus B4 [6]): inactive
Activity [7]: inactive
Activity (Felid alphaherpesvirus 1): inactive
Activity (Human betaherpesvirus 5 [8]): inactive
Activity [9]: inactive
CC50 (CCRF-CEM): > 250 µM
Activity (Human respirovirus 3): inactive
Activity (Human alphaherpesvirus 3 [10]): inactive
Activity (Sindbis virus): inactive
Activity (Human alphaherpesvirus 3 [11]): inactive
Activity [12]: inactive
Activity (Punta Toro virus): inactive
CC50 (HEL): > 100 µM
Activity [13]: inactive
CC50 (L1210): 140 µM
Activity (Human alphaherpesvirus 2): inactive
Activity (Human alphaherpesvirus 1 [14]): inactive
CC50 (HeLa): > 250 µM

CCOP(=O)(OCC)[C@@H]1C[C@H](n2cc(Cn3ccc(=O)[nH]c3=O)nn2)ON1C (racemic)
Activity (Human betaherpesvirus 5 [1]): inactive
Activity (Human alphaherpesvirus 1 [2]): inactive
Activity (Coxsackievirus B4 [3]): inactive
Activity [4]: inactive
Activity (Vaccinia virus): inactive
Activity (Feline coronavirus): inactive
Activity [5]: inactive
Activity (Coxsackievirus B4 [6]): inactive
Activity [7]: inactive
Activity (Felid alphaherpesvirus 1): inactive
Activity (Human betaherpesvirus 5 [8]): inactive
Activity [9]: inactive
CC50 (CCRF-CEM): > 250 µM
Activity (Human respirovirus 3): inactive
Activity (Human alphaherpesvirus 3 [10]): inactive
Activity (Sindbis virus): inactive
Activity (Human alphaherpesvirus 3 [11]): inactive
Activity [12]: inactive
Activity (Punta Toro virus): inactive
CC50 (HEL): > 100 µM
Activity [13]: inactive
CC50 (L1210): 235 µM
Activity (Human alphaherpesvirus 2): inactive
Activity (Human alphaherpesvirus 1 [14]): inactive
CC50 (HeLa): > 250 µM

CCOP(=O)(OCC)[C@@H]1C[C@H](n2cc(Cn3cc(C)c(=O)[nH]c3=O)nn2)ON1C (racemic)
Activity (Human betaherpesvirus 5 [1]): inactive
Activity (Human alphaherpesvirus 1 [2]): inactive
Activity (Coxsackievirus B4 [3]): inactive
Activity [4]: inactive
Activity (Vaccinia virus): inactive
Activity (Feline coronavirus): inactive
Activity [5]: inactive
Activity (Coxsackievirus B4 [6]): inactive
Activity [7]: inactive
Activity (Felid alphaherpesvirus 1): inactive
Activity (Human betaherpesvirus 5 [8]): inactive
Activity [9]: inactive
CC50 (CCRF-CEM): > 250 µM
Activity (Human respirovirus 3): inactive
Activity (Human alphaherpesvirus 3 [10]): inactive
Activity (Sindbis virus): inactive
Activity (Human alphaherpesvirus 3 [11]): inactive
Activity [12]: inactive
Activity (Punta Toro virus): inactive
CC50 (HEL): > 100 µM
Activity [13]: inactive
CC50 (L1210): 280 µM
Activity (Human alphaherpesvirus 2): inactive
Activity (Human alphaherpesvirus 1 [14]): inactive
CC50 (HeLa): > 250 µM

CCOP(=O)(OCC)[C@@H]1C[C@@H](n2cc(Cn3ccc(=O)[nH]c3=O)nn2)ON1C (relative stereo)
Activity (Human betaherpesvirus 5 [1]): inactive
Activity (Human alphaherpesvirus 1 [2]): inactive
Activity (Coxsackievirus B4 [3]): inactive
Activity [4]: inactive
Activity (Vaccinia virus): inactive
Activity (Feline coronavirus): inactive
Activity [5]: inactive
Activity (Coxsackievirus B4 [6]): inactive
Activity [7]: inactive
Activity (Felid alphaherpesvirus 1): inactive
Activity (Human betaherpesvirus 5 [8]): inactive
Activity [9]: inactive
CC50 (CCRF-CEM): > 250 µM
Activity (Human respirovirus 3): inactive
Activity (Human alphaherpesvirus 3 [10]): inactive
Activity (Sindbis virus): inactive
Activity (Human alphaherpesvirus 3 [11]): inactive
Activity [12]: inactive
Activity (Punta Toro virus): inactive
CC50 (HEL): > 100 µM
Activity [13]: inactive
CC50 (L1210): > 250 µM
Activity (Human alphaherpesvirus 2): inactive
Activity (Human alphaherpesvirus 1 [14]): inactive
CC50 (HeLa): ≥ 250 µM
